Test results as given in ChEMBL document CHEMBL1955737, “Diarylpyrimidine-dihydrobenzyloxopyrimidine hybrids: new, wide-spectrum anti-HIV-1 agents active at (sub)-nanomolar level” (J Med Chem, 2011).
pEC50: −log10 of the molar value.

Columns and labels:
[1] = tested on: Human immunodeficiency virus 1; assay: Ratio of ID50 for HIV 1 reverse transcriptase Y188L mutant to ID50 for wild type HIV 1 NL4-3 reverse transcriptase
Summary of the method: (§1)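 Recombinant HIV-1 RT (wild type or K103N, L100I, Y181I or Y188L), purified to >95%, at 2-4 nM. RNA-dependent DNA polymerase assay with 0.5 μg poly(rA)/oligo(dT) 10:1 (0.3 μM 3'-OH ends) and 10 μM [3H]dTTP in 8% final DMSO. Initial velocities were taken from aliquots sampled every 2 min. […] The ratio is mutant ID50 over wild-type ID50. Means of at least three experiments.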

[2] = tested on: Human immunodeficiency virus 1; assay: Ratio of ID50 for HIV 1 reverse transcriptase Y181I mutant to ID50 for wild type HIV 1 NL4-3 reverse transcriptase; summary of the method: as §1
[3] = tested on: Human immunodeficiency virus 1; assay: Ratio of ID50 for HIV 1 reverse transcriptase L100I mutant to ID50 for wild type HIV 1 NL4-3 reverse transcriptase; summary of the method: as §1
[4] = tested on: Human immunodeficiency virus 1; assay: Ratio of ID50 for HIV 1 reverse transcriptase K103N mutant to ID50 for wild type HIV 1 NL4-3 reverse transcriptase; summary of the method: as §1
[5] = tested on: Human immunodeficiency virus type 1 reverse transcriptase (Human immunodeficiency virus 1), Q72547 [K103N]; assay: Ratio of MC1220 ID50 to compound ID50 for HIV 1 reverse transcriptase K103N mutant
[6] = tested on: Human immunodeficiency virus 1; assay: Ratio of efavirenz EC50 to compound EC50 for wild type HIV 1 NL4-3 infected in human MT4 cells; type: functional
[7] = Ratio of TMC120 CC50 to compound CC50 for human MT4 cells; type: ADME, cell-based
MT4 = assay: Ratio of MC1220 CC50 to compound CC50 for human MT4 cells; type: ADME, cell-based
[8] = tested on: Human immunodeficiency virus 1; assay: Antiviral activity against wild type HIV 1 NL4-3 infected in human MT4 cells assessed as inhibition of virus-induced cytopathic effect after 5 days by MTT assay; type: functional, organism-based; details: Human immunodeficiency virus 1, NL4-3, MT4, 120 h
[9] = tested on: Human immunodeficiency virus 1; assay: Resistance ratio of EC50 for multidrug-resistant HIV 1 IRLL98 harboring reverse transcriptase K101Q/Y181C/G190a mutant to EC50 for wild type HIV 1 NL4-3 infected in human MT4 cells; type: functional
Summary of the method: (§2)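 Fold change is the EC50 against the mutant strain (K103N, Y181C, Y188L or IRLL98) divided by the EC50 against wild-type NL4-3. Both EC50s come from MT-4 cells infected in the presence of a range of drug concentrations, with MTT viability read at day 5. Values are means of at least two experiments.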

[10] = tested on: Human immunodeficiency virus 1; assay: Antiviral activity against multidrug-resistant HIV 1 IRLL98 harboring reverse transcriptase K101Q/Y181C/G190a mutant infected in human MT4 cells assessed as virus-induced cytopathic effect after 5 days by MTT assay; type: functional, organism-based; details: Human immunodeficiency virus 1, IRLL98, MT4, 120 h
Summary of the method: (§3)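 MT-4 cells (NIH AIDS Reagent Program) infected with the mutant HIV-1 strain in the presence of a range of drug concentrations. Mutant strains were from the MRC Centralised Facility for AIDS Reagents; IRLL98 carries K101Q, Y181C and G190A. Viable cells were counted by MTT colorimetry at day 5 post-infection. […] Values are means of at least two experiments.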

[11] = Cytotoxicity against human MT4 cells assessed as cell viability by MTT assay; type: cell-based
[12] = tested on: Human immunodeficiency virus 1; assay: Antiviral activity against HIV 1 harboring reverse transcriptase K103N mutant infected in human MT4 cells assessed as inhibition of virus-induced cytopathic effect after 5 days by MTT assay; type: functional, organism-based; details: Human immunodeficiency virus 1, MT4, 120 h
[13] = tested on: Human immunodeficiency virus 1; assay: Antiviral activity against HIV 1 harboring reverse transcriptase Y181C mutant infected in human MT4 cells assessed as inhibition of virus-induced cytopathic effect after 5 days by MTT assay; type: functional, organism-based; details: Human immunodeficiency virus 1, MT4, 120 h; summary of the method: as §3
[14] = tested on: Human immunodeficiency virus 1; assay: Antiviral activity against HIV 1 harboring reverse transcriptase Y188L mutant infected in human MT4 cells assessed as inhibition of virus-induced cytopathic effect after 5 days by MTT assay; type: functional, organism-based; details: Human immunodeficiency virus 1, MT4, 120 h
[15] = tested on: Human immunodeficiency virus type 1 reverse transcriptase (Human immunodeficiency virus 1), Q72547 [L100I]
[16] = tested on: Human immunodeficiency virus type 1 reverse transcriptase (Human immunodeficiency virus 1), Q72547 [K103N]
[17] = tested on: Human immunodeficiency virus type 1 reverse transcriptase (Human immunodeficiency virus 1), Q72547 [Y181I]
[18] = target: Human immunodeficiency virus type 1 reverse transcriptase (Human immunodeficiency virus 1) (UniProt Q72547)
[19] = Selectivity index, ratio of CC50 for human MT4 cells to EC50 for HIV 1 NL4-3; type: toxicity, cell-based; details: read-out: Ratio CC50/EC50
Summary of the method: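 CC50 from mock-infected MT-4 cells and EC50 against HIV-1 NL4-3 in infected MT-4 cells, both by day-5 MTT viability read-out; index computed as CC50/EC50(NL4-3); means of at least two experiments.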

[20] = tested on: Human immunodeficiency virus 1; assay: Resistance ratio of EC50 for HIV 1 harboring reverse transcriptase K103N mutant infected in human MT4 cells to EC50 for wild type HIV 1 NL4-3 infected in human MT4 cells; type: functional; summary of the method: as §2
[21] = tested on: Human immunodeficiency virus 1; assay: Resistance ratio of EC50 for HIV 1 harboring reverse transcriptase Y181C mutant infected in human MT4 cells to EC50 for wild type HIV 1 NL4-3 infected in human MT4 cells; type: functional; summary of the method: as §2
[22] = tested on: Human immunodeficiency virus 1; assay: Resistance ratio of EC50 for HIV 1 harboring reverse transcriptase Y188L mutant infected in human MT4 cells to EC50 for wild type HIV 1 NL4-3 infected in human MT4 cells; type: functional; summary of the method: as §2

| Structure (SMILES) | Ratio [1] | Ratio [2] | Ratio [3] | Ratio [4] | Ratio EC50 [6] | selectivity ratio [7] | Ratio (MT4) | pEC50 [8] | Ratio EC50 [9] | pEC50 [10] | CC50 [11] [nM] | pEC50 [12] | pEC50 [13] | pEC50 [14] | ID50 [15] [nM] | ID50 [16] [nM] | ID50 [17] [nM] | ID50 [18] [nM] | selectivity ratio [19] | Ratio EC50 [20] | also measured |
| --- | --- | --- | --- | --- | --- | --- | --- | --- | --- | --- | --- | --- | --- | --- | --- | --- | --- | --- | --- | --- | --- |
| Cc1c(N)nc(Nc2ccc(C#N)cc2)nc1C(C)c1c(F)cccc1F (stereo not drawn) | 10 | 120 | 20 | 1.6 | >10 | > 10 | 2.5 | 10.10 | 10 | 9.09 | 40500 | 7.46 | 7.40 | 7.56 | 282 | 22 | 1680 | 14 |  |  | Ratio [5]: 23 |
| Cc1c(Cl)nc(Nc2ccc(C#N)cc2)nc1C(C)c1c(F)cccc1F (stereo not drawn) | 2.6 | 386 | 17 | 8.1 |  |  |  | 8.64 | 3 | 8.11 | > 13000 | 8.64 | 7.36 | 7.22 | 150 | 71 | 3400 | 8.8 | > 5650 | 1 | Ratio EC50 [21]: 22; Ratio EC50 [22]: 30 |
| Cc1c(N)nc(Nc2ccc(C#N)cc2)nc1Cc1c(F)cccc1F | 315 | 2010 | 55 | 8 | >10 | > 10 | 2.5 | 9.70 |  |  | 45900 | 8.09 | 7.15 | 6.82 | 603 | 90 | 22100 | 11 | 230000 | 41 | Ratio EC50 [21]: 352; Ratio EC50 [22]: 756 |
